What was measured:
[1] = tested on: Macrophage (Homo sapiens); test: Inhibition of cholesterol ester accumulation in human monocyte-derived macrophages at 20 uM
HeLa = test: Cytotoxicity against human HeLa cells after 3 days by MTT assay; assay type: functional, cell-based; details: 72 h
How it was run: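 HeLa cells were used, following a previously reported procedure. The result was expressed as an IC50 in μM.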

[2] = Inhibition of chymotrypsin-like activity of rat liver proteasome using fluorogenic substrates for 6 hrs
How it was run: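 The chymotrypsin-like activity of the proteasome was measured by a previously reported procedure. Inhibition was expressed as an IC50 in μM.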

O=C(O)/C=C\CCCN1C(=O)C[C@]23CN4CCCC/C=C\CC[C@](O)(C=C(c5nccc6c5[nH]c5ccccc56)[C@@H]2CC4)[C@H]13
inhibition at 20 µM [1]: 0% | IC50 (HeLa): > 50 µM | IC50 [2]: 33 µM

O[C@]12C=C(c3nccc4c3[nH]c3ccccc34)[C@@H]3CCN(CCCC/C=C\CC1)C[C@@]31C[C@@H]3/C=C\CCCCN3[C@H]12 [MANZAMINE A]
inhibition at 20 µM [1]: 80% | IC50 (HeLa): 13 µM | IC50 [2]: 2 µM

O[C@@H]1CC[C@@]23C[C@]45CN6CCCC/C=C\CC[C@](O)(C=C(c7nccc8c7[nH]c7ccccc78)[C@@H]4CC6)[C@@H]5N2CC[C@@H]1O3
inhibition at 20 µM [1]: 91% | IC50 (HeLa): 16 µM | IC50 [2]: 0.34 µM

O[C@@H]1CC[C@@]23C[C@]45CN6CCCC/C=C\CC[C@](O)(C=C(c7nccc8c7[nH]c7ccccc78)[C@@H]4CC6)[C@@H]5N2CC[C@@H]1O[C@@]12CC[C@@H](O3)[C@@H](O)CCN1[C@@H]1[C@]3(CN4CCCC/C=C\CC[C@]1(O)C=C(c1nccc5c1[nH]c1ccccc15)[C@@H]3CC4)C2
inhibition at 20 µM [1]: 92% | IC50 (HeLa): 5.4 µM | IC50 [2]: 0.13 µM
